Experimental data reported in ChEMBL document CHEMBL1132547, “Molecular recognition of modified adenine nucleotides by the P2Y(1)-receptor. 1. A synthetic, biochemical, and NMR approach” (J Med Chem, 1999).

Tests used:
P2Y purinoceptor 1 = P2Y purinoceptor 1 (Meleagris gallopavo, UniProt P49652); assay: Compounds was tested for its ability to stimulate phospholipase C activity at the P2Y purinoceptor 1 in turkey erythrocyte membranes.; assay type: cell membranes
Outline: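 Turkey erythrocytes labeled 18–24 h at 37 °C with 2-[3H]myo-inositol in inositol-free DMEM; membranes from hypotonic lysis; PLC assay at pH 7.0 with […] and varying nucleotide concentrations, 5 min at 30 °C; total [3H]inositol phosphates by ion-exchange chromatography; EC50 from four-parameter logistic fit, ≥3 experiments on different membrane preparations, duplicate assays.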

Rattus norvegicus [1] = organism: Rattus norvegicus; assay: Amplitude of the [Ca++]i Transient evoked by 10 uM ATP, AMP and the compound in NG108-15 Neuroblastoma x Glioma Hybrid cells; assay type: functional
Outline: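 NG108-15 cells (passage 24–40) grown on glass coverslips 3–7 days (20–80% confluency), loaded 30 min at 37 °C with 2 μM fura-2/AM in HEPES-buffered saline pH 7.4, superfused at 37 °C; 30-s agonist application at 10 μM; single-cell imaging, alternate 340/380 nm excitation, emission >510 nm; amplitude as Δ F340/F380 ratio, mean ± SEM over n single cells.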

Rattus norvegicus [2] = organism: Rattus norvegicus; assay: Amplitude of the [Ca++]i Transient evoked by 10 uM ATP, AMP and the compound in rat Astrocytes, expressed as (F340 nm/F380 nm); assay type: functional
Outline: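 Primary astrocyte-enriched cultures from newborn Wistar rat whole brain, used on days 6–11 in culture; fura-2/AM (2 μM, 30 min, 37 °C, HEPES-buffered saline pH 7.4) loading; superfusion at 37 °C, 30-s stimulation at 10 μM; single-cell 340/380 nm ratio imaging; maximal Δ F340/F380, mean ± SEM, n = single cells.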

P2Y purinoceptor 1, sequence (P49652 whole entry): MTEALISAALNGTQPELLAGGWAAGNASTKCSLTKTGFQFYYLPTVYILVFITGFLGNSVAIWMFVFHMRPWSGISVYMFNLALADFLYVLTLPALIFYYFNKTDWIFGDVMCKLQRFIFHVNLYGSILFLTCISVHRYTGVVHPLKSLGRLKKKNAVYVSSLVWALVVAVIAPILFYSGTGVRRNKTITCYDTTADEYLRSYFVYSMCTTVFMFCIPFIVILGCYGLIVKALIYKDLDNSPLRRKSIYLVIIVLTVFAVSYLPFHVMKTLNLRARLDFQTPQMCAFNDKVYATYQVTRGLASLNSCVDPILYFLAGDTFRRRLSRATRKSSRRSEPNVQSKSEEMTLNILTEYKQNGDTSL

EC50 (P2Y purinoceptor 1) | SMILES | Activity (Rattus norvegicus [1]) | Activity (Rattus norvegicus [2])
51000 nM | CCCCNc1nc2c(N)ncnc2n1[C@@H]1O[C@H](COP(=O)(O)OP(=O)(O)OP(=O)(O)O)[C@@H](O)[C@H]1O |  | 
10000 nM | CCCCSc1nc2c(N)ncnc2n1[C@@H]1O[C@H](COP(=O)(O)OP(=O)(O)OP(=O)(O)O)[C@@H](O)[C@H]1O |  | 
88 nM | CCCCOc1nc(N)c2ncn([C@@H]3O[C@H](COP(=O)([O-])OP(=O)([O-])OP(=O)([O-])[O-])[C@@H](O)[C@H]3O)c2n1.[Na+].[Na+].[Na+].[Na+] | 0.06 | 0.63
5710 nM | CCCCOc1nc2c(N)ncnc2n1[C@@H]1O[C@H](COP(=O)(O)OP(=O)(O)OP(=O)(O)O)[C@@H](O)[C@H]1O |  | 
18 nM | CCCCSc1nc(N)c2ncn([C@@H]3O[C@H](COP(=O)([O-])OP(=O)([O-])OP(=O)([O-])[O-])[C@@H](O)[C@H]3O)c2n1.[Na+].[Na+].[Na+].[Na+] | 0.23 | 0.9
39 nM | CCCCNc1nc(N)c2ncn([C@@H]3O[C@H](COP(=O)([O-])OP(=O)([O-])OP(=O)([O-])[O-])[C@@H](O)[C@H]3O)c2n1.[Na+].[Na+].[Na+].[Na+] | 0.05 | 0.89
 | CCCCSc1nc(N)c2ncn(C3O[C@H](COP(=O)([O-])[O-])[C@@H](O)[C@H]3O)c2n1.[Na+].[Na+] (stereo partly drawn) |  | 0.28
